Columns and labels:
Assay type in all cases: functional
[1] = tested on: NCI-H460; assay: Anticancer activity against human NCI-H460 cells assessed as cell growth at 100 uM after 48 hrs by sulforhodamine B assay; details: NCI-H460, 48 h, read-out: Activity
[2] = tested on: CCRF-CEM; assay: Growth inhibition of human CCRF-CEM cells after 48 hrs by sulforhodamine B assay
Procedure, shortened: (§1)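 NCI 60-human-tumor-cell-line panel, with compounds tested over a 5-log dose range. Values are taken from dose-response curves as log10 molar concentrations: GI50 is 50% net growth inhibition, TGI is total growth inhibition, and LC50 is 50% net cell death.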

[3] = tested on: HL-60(TB); assay: Growth inhibition of human HL-60(TB) cells after 48 hrs by sulforhodamine B assay; details: HL-60, 48 h
Procedure, shortened: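 Tested only on compounds active in a three-line prescreen, in the NCI 60-human-tumour-cell-line panel over a 5-log dose range. Values come from dose–response curves as log10 molar GI50, the concentration inhibiting 50% net cell growth. Log10 TGI (total growth inhibition) and log10 LC50 (50% net cell death) were derived too. Mean graph midpoints include insensitive lines at the highest concentration tested.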

[4] = tested on: K562; assay: Growth inhibition of human K562 cells after 48 hrs by sulforhodamine B assay; details: K562, 48 h; procedure, shortened: as §1
[5] = tested on: MOLT-4; assay: Growth inhibition of human MOLT4 cells after 48 hrs by sulforhodamine B assay; details: MOLT-4, 48 h; procedure, shortened: as §1
[6] = tested on: HOP-62; assay: Growth inhibition of human HOP62 cells after 48 hrs by sulforhodamine B assay; details: HOP-62, 48 h; procedure, shortened: as §1
[7] = tested on: HOP-92; assay: Growth inhibition of human HOP92 cells after 48 hrs by sulforhodamine B assay; details: HOP-92, 48 h; procedure, shortened: as §1
[8] = tested on: NCI-H322M; assay: Growth inhibition of human NCI-H322M cells after 48 hrs by sulforhodamine B assay; procedure, shortened: as §1
[9] = tested on: NCI-H522; assay: Growth inhibition of human NCI-H522 cells after 48 hrs by sulforhodamine B assay; details: NCI-H522, 48 h; procedure, shortened: as §1
[10] = tested on: HCT-15; assay: Growth inhibition of human HCT15 cells after 48 hrs by sulforhodamine B assay; details: HCT-15, 48 h; procedure, shortened: as §1
[11] = tested on: HT-29; assay: Growth inhibition of human HT-29 cells after 48 hrs by sulforhodamine B assay; details: HT-29, 48 h; procedure, shortened: as §1
[12] = tested on: SF-268; assay: Growth inhibition of human SF268 cells after 48 hrs by sulforhodamine B assay; details: SF-268, 48 h; procedure, shortened: as §1
[13] = tested on: SF-539; assay: Growth inhibition of human SF539 cells after 48 hrs by sulforhodamine B assay; details: SF-539, 48 h; procedure, shortened: as §1
[14] = tested on: Malme-3M; assay: Growth inhibition of human MALME-3M cells after 48 hrs by sulforhodamine B assay; procedure, shortened: as §1
[15] = tested on: SK-MEL-2; assay: Growth inhibition of human SK-MEL-2 cells after 48 hrs by sulforhodamine B assay; details: SK-MEL-2, 48 h; procedure, shortened: as §1
[16] = tested on: SK-MEL-28; assay: Growth inhibition of human SK-MEL-28 cells after 48 hrs by sulforhodamine B assay; details: SK-MEL-28, 48 h; procedure, shortened: as §1
[17] = tested on: SK-MEL-5; assay: Growth inhibition of human SK-MEL-5 cells after 48 hrs by sulforhodamine B assay; details: SK-MEL-5, 48 h; procedure, shortened: as §1
[18] = tested on: UACC-257; assay: Growth inhibition of human UACC257 cells after 48 hrs by sulforhodamine B assay; details: UACC-257, 48 h
Procedure, shortened: (§2)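 Run in the NCI 60-human-tumour-cell-line panel, tested over a 5-log dose range. Dose–response curves gave three values per cell line, each as a log10 molar concentration: GI50 (50% inhibition of net cell growth), TGI (total inhibition of net growth) and LC50 (50% net cell death). The mean graph midpoint is the arithmetic mean over all lines, with insensitive lines entered at the highest concentration tested.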

[19] = tested on: UACC-62; assay: Growth inhibition of human UACC62 cells after 48 hrs by sulforhodamine B assay; details: UACC-62, 48 h; procedure, shortened: as §2
[20] = tested on: IGROV-1; assay: Growth inhibition of human IGROV1 cells after 48 hrs by sulforhodamine B assay; details: IGROV-1, 48 h; procedure, shortened: as §1
[21] = tested on: OVCAR-3; assay: Growth inhibition of human OVCAR-3 cells after 48 hrs by sulforhodamine B assay; details: OVCAR-3, 48 h; procedure, shortened: as §1
[22] = tested on: OVCAR-4; assay: Growth inhibition of human OVCAR4 cells after 48 hrs by sulforhodamine B assay; details: OVCAR-4, 48 h; procedure, shortened: as §1
[23] = tested on: A498; assay: Growth inhibition of human A498 cells after 48 hrs by sulforhodamine B assay; details: A498, 48 h; procedure, shortened: as §1
[24] = tested on: ACHN; assay: Growth inhibition of human ACHN cells after 48 hrs by sulforhodamine B assay
[25] = tested on: SN12C; assay: Growth inhibition of human SN12C cells after 48 hrs by sulforhodamine B assay; procedure, shortened: as §2
[26] = tested on: UO-31; assay: Growth inhibition of human UO31 cells after 48 hrs by sulforhodamine B assay; details: UO-31, 48 h; procedure, shortened: as §2
[27] = tested on: T47D; assay: Growth inhibition of human T47D cells after 48 hrs by sulforhodamine B assay; procedure, shortened: as §2
[28] = tested on: MCF7; assay: Growth inhibition of human MCF7 cells after 48 hrs by sulforhodamine B assay; details: MCF7, 48 h; procedure, shortened: as §1
[29] = read-out: pLC50 (the source's name) (converted)

COc1cc(CNc2nc3cc(N)cc(N)c3nc2-c2ccccc2)cc(OC)c1
growth at 100 µM [1]: -1%
GI50 [2]: 1.74 µM
LC50 [2]: > 100 µM
TGI ([2]; read-out: pTGI (converted)): 5.62 µM
GI50 [3]: 3.8 µM
LC50 [3]: > 100 µM
TGI ([3]; read-out: pTGI (converted)): > 100 µM
GI50 [4]: 3.63 µM
LC50 [4]: > 100 µM
TGI ([4]; read-out: pTGI (converted)): 9.33 µM
GI50 [5]: 3.02 µM
LC50 [5]: > 100 µM
TGI ([5]; read-out: pTGI (converted)): > 100 µM
GI50 [6]: 13.5 µM
LC50 [6]: 72.4 µM
TGI ([6]; read-out: pTGI (converted)): 31.6 µM
GI50 [7]: 1.15 µM
LC50 (50% net cell death) [7]: 9.55 µM
TGI ([7]; read-out: pTGI (converted)): 3.31 µM
GI50 [8]: 44.7 µM
LC50 [8]: > 100 µM
TGI ([8]; read-out: pTGI (converted)): > 100 µM
GI50 [9]: 2.88 µM
LC50 [9]: > 100 µM
TGI ([9]; read-out: pTGI (converted)): 22.9 µM
GI50 [10]: 19.5 µM
GI50 [11]: 8.13 µM
LC50 [11]: > 100 µM
TGI ([11]; read-out: pTGI (converted)): 44.7 µM
GI50 [12]: 5.37 µM
LC50 [12]: > 100 µM
TGI ([12]; read-out: pTGI (converted)): > 100 µM
GI50 [13]: 5.25 µM
LC50 [13]: 77.6 µM
TGI ([13]; read-out: pTGI (converted)): 21.4 µM
GI50 [14]: 4.9 µM
CC50 [14, 29]: > 100 µM
TGI ([14]; read-out: pTGI (converted)): 33.9 µM
GI50 [15]: 7.76 µM
CC50 [15, 29]: > 100 µM
TGI ([15]; read-out: pTGI (converted)): 40.7 µM
GI50 [16]: 1.78 µM
CC50 [16, 29]: > 100 µM
TGI ([16]; read-out: pTGI (converted)): 8.71 µM
GI50 [17]: 12.9 µM
CC50 [17, 29]: > 100 µM
TGI ([17]; read-out: pTGI (converted)): 41.7 µM
GI50 [18]: 25.7 µM
CC50 [18, 29]: > 100 µM
TGI ([18]; read-out: pTGI (converted)): > 100 µM
GI50 [19]: 5.37 µM
CC50 [19, 29]: > 100 µM
TGI ([19]; read-out: pTGI (converted)): 30.9 µM
GI50 [20]: 8.71 µM
CC50 [20, 29]: > 100 µM
TGI ([20]; read-out: pTGI (converted)): 56.2 µM
GI50 [21]: 1.86 µM
CC50 [21, 29]: > 100 µM
TGI ([21]; read-out: pTGI (converted)): 4.57 µM
GI50 [22]: 0.0141 µM
CC50 [22, 29]: 3.24 µM
TGI ([22]; read-out: pTGI (converted)): 0.977 µM
GI50 [23]: 91.2 µM
CC50 [23, 29]: > 100 µM
TGI ([23]; read-out: pTGI (converted)): > 100 µM
GI50 [24]: 9.33 µM
CC50 [24, 29]: > 100 µM
TGI ([24]; read-out: pTGI (converted)): 47.9 µM
GI50 [25]: 11.5 µM
CC50 [25, 29]: > 100 µM
TGI ([25]; read-out: pTGI (converted)): > 100 µM
GI50 [26]: 4.07 µM
CC50 [26, 29]: > 100 µM
TGI ([26]; read-out: pTGI (converted)): > 100 µM
GI50 [27]: 1.66 µM
CC50 [27, 29]: > 100 µM
TGI ([27]; read-out: pTGI (converted)): 4.57 µM
GI50 [28]: 8.32 µM
CC50 [28, 29]: > 100 µM
TGI ([28]; read-out: pTGI (converted)): > 100 µM
